In experiment [1] the test system is Staphylococcus aureus. Kind of experiment: Antibacterial activity against Staphylococcus aureus measured at MIC after 18 hrs by halo zone test. It is filed as functional. An outline of the steps:
(§1)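 Disk diffusion. Strains subcultured 18 h at 37 °C in BHI, then suspended in saline by McFarland to about 10⁵ CFU/mL. Suspension mixed 1:1 with antibiotic agar at 40 °C and plated. 6.0 mm paper disks loaded with dilutions from a DMSO stock (1 mg per 100 of DMSO). Incubated 18 h at 36 °C. Inhibition zone (mm) measured at the MIC. Amoxicillin and DMSO disks as controls.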

In experiment [2] the test system is Streptococcus pyogenes. Kind of experiment: Antibacterial activity against Streptococcus pyogenes measured at MIC after 18 hrs by halo zone test. It is filed as functional. The method in brief: as §1
For experiment [3], the system named is Salmonella typhimurium. Put plainly: Antibacterial activity against Salmonella Typhimurium measured at MIC after 18 hrs by halo zone test. Type of experiment: functional, Salmonella enterica subsp. enterica serovar Typhimurium. An outline of the steps: as §1
The test system of experiment [4] is Escherichia coli. Put plainly: Antibacterial activity against Escherichia coli measured at MIC after 18 hrs by halo zone test. Type of experiment: functional. An outline of the steps:
as §1

The subject of experiment [5] is Staphylococcus aureus. Put plainly: Antibacterial activity against Staphylococcus aureus after 18 hrs by macro-dilution test. It is filed as functional. An outline of the steps: (§2)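 Tube macro-dilution. Compounds in DMSO serially diluted to final […]. 24 h old inoculum added to each tube. Standard inoculum […]. Incubated 18 h at 37 °C. MIC is the lowest concentration with no visible growth, read visually. DMSO negative and amoxicillin positive controls.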

Experiment [6] has as its system Streptococcus pyogenes. Kind of experiment: Antibacterial activity against Streptococcus pyogenes after 18 hrs by macro-dilution test. It is filed as functional. The method in brief:
as §2

For experiment [7], the system named is Salmonella typhimurium. Put plainly: Antibacterial activity against Salmonella Typhimurium after 18 hrs by macro-dilution test. It is filed as functional, Salmonella enterica subsp. enterica serovar Typhimurium. Conditions: Salmonella enterica. An outline of the steps: as §2
Experiment [8] concerns Escherichia coli. Kind of experiment: Antibacterial activity against Escherichia coli after 18 hrs by macro-dilution test. It is filed as functional. An outline of the steps:
as §2

Molecules are shown by their SMILES. Values after ≈ are worked out from the molar mass of the structure shown.

One may read the MIC as the lowest concentration found to suppress growth. Lower therefore signals inhibition by little substance. Take `CC(=O)N1N=C(N(C(C)=O)C2CCCCCCC2)SC1c1cc2cccc(C)c2nc1Cl` (stereo unspecified): the “inhibition zone (IZ)” value in experiment [1] is given as 18.77 mm; in experiment [2] it was 15.45 mm; in experiment [3], 17.84 mm; in experiment [4] it was 19 mm. Moreover, the MIC in experiment [5] is 256 µg/mL (≈ 541 µM); in experiment [6] it was 256 µg/mL (≈ 541 µM); in experiment [7] it was 128 µg/mL (≈ 271 µM); in experiment [8] it was 256 µg/mL (≈ 541 µM).

As to `CC(=O)N(C1=NN(C(C)=O)C(c2cc3cccc(Cl)c3nc2Cl)S1)c1ccc(C)cc1` (stereo unspecified), the “inhibition zone (IZ)” value in experiment [1] was 15.67 mm; in experiment [2], 17.09 mm; in experiment [3], 16.88 mm; in experiment [4], 18.11 mm. In addition, the minimal inhibitory concentration (MIC) in experiment [5], in experiment [6], in experiment [7] and in experiment [8] was 64 µg/mL (≈ 135 µM) each time.

Consider `CC(=O)N(C1=NN(C(C)=O)C(c2cc3ccccc3nc2Cl)S1)c1ccc([N+](=O)[O-])cc1` (stereo unspecified), for which the “inhibition zone (IZ)” value in experiment [1] is 14.29 mm; in experiment [2], 14.92 mm; in experiment [3] it was 17.03 mm; in experiment [4], 14.34 mm. The MIC in experiment [5], in experiment [6], in experiment [7] and in experiment [8] was 64 µg/mL (≈ 136 µM) each time.

`CC1(C)S[C@@H]2[C@H](NC(=O)[C@H](N)c3ccc(O)cc3)C(=O)N2[C@H]1C(=O)O` [AMOXICILLIN]: the “inhibition zone (IZ)” value in experiment [1] is 20.85 mm; in experiment [2] it was 19.57 mm; in experiment [3] it was 21.82 mm; in experiment [4] it was 22.05 mm. For the same compound, the minimal inhibitory concentration (MIC) in experiment [5], in experiment [6], in experiment [7] and in experiment [8] was 32 µg/mL (≈ 87.6 µM) throughout.

As to `CC(=O)N1N=C(N(C(C)=O)C2CCCC2)SC1c1cc2cccc(Cl)c2nc1Cl` (stereo unspecified), the “inhibition zone (IZ)” value is recorded as 18.03 mm in experiment [1], 14.15 mm in experiment [2], 15.17 mm in experiment [3] and 18.18 mm in experiment [4]. For the same compound, the minimal inhibitory concentration (MIC) was 64 µg/mL (≈ 142 µM) in experiment [5], 64 µg/mL (≈ 142 µM) in experiment [6], 128 µg/mL (≈ 284 µM) in experiment [7] and 128 µg/mL (≈ 284 µM) in experiment [8].

With `CC(=O)N1N=C(N(C(C)=O)C2CCCCC2)SC1c1cc2cccc(Cl)c2nc1Cl` (stereo unspecified), the “inhibition zone (IZ)” value in experiment [1] is given as 17.39 mm; in experiment [2], 17.73 mm; in experiment [3], 16.72 mm; in experiment [4] it was 15.23 mm. Besides, the MIC was 64 µg/mL (≈ 138 µM) in experiment [5], 128 µg/mL (≈ 275 µM) in experiment [6], 256 µg/mL (≈ 550 µM) in experiment [7] and 128 µg/mL (≈ 275 µM) in experiment [8].

Consider `Cc1cccc2cc(/C=N/NC(=S)NC3CCCC3)c(Cl)nc12`, for which the “inhibition zone (IZ)” value is given as 20.04 mm in experiment [1], 18.71 mm in experiment [2], 17.44 mm in experiment [3] and 16.97 mm in experiment [4]. For the same compound, the minimum inhibitory concentration (MIC) in experiment [5], in experiment [6], in experiment [7] and in experiment [8] was 256 µg/mL (≈ 738 µM) throughout.

For the compound `S=C(N/N=C/c1cc2ccccc2nc1Cl)NC1CCCCC1`, the “inhibition zone (IZ)” value was 12.37 mm in experiment [1], 12.38 mm in experiment [2], 15.93 mm in experiment [3] and 17.68 mm in experiment [4]. In addition, the MIC was 256 µg/mL (≈ 738 µM) in experiment [5], 256 µg/mL (≈ 738 µM) in experiment [6], 128 µg/mL (≈ 369 µM) in experiment [7] and 128 µg/mL (≈ 369 µM) in experiment [8].

Consider `S=C(N/N=C/c1cc2ccccc2nc1Cl)NC1CCCC1`, for which the “inhibition zone (IZ)” value in experiment [1] turned out to be 19.52 mm; in experiment [2] it was 21.07 mm; in experiment [3], 22.58 mm; in experiment [4] it was 21.12 mm. Moreover, the minimal inhibitory concentration (MIC) in experiment [5] is 64 µg/mL (≈ 192 µM); in experiment [6] it was 128 µg/mL (≈ 385 µM); in experiment [7], 128 µg/mL (≈ 385 µM); in experiment [8], 128 µg/mL (≈ 385 µM).

On to `CC(=O)N1N=C(N(C(C)=O)C2CCCCC2)SC1c1cc2cccc(C)c2nc1Cl` (stereo unspecified), for which the “inhibition zone (IZ)” value was determined as 15.42 mm in experiment [1], 13.09 mm in experiment [2], 12.01 mm in experiment [3] and 16.75 mm in experiment [4]. Also, the MIC in experiment [5] amounted to 128 µg/mL (≈ 288 µM); in experiment [6], 128 µg/mL (≈ 288 µM); in experiment [7], 256 µg/mL (≈ 575 µM); in experiment [8], 256 µg/mL (≈ 575 µM).

Consider `Fc1ccc(F)c(NC(=S)N/N=C/c2cc3cccc(Cl)c3nc2Cl)c1`, for which the “inhibition zone (IZ)” value in experiment [1] is recorded as 12.15 mm; in experiment [2], 15.92 mm; in experiment [3], 14.92 mm; in experiment [4] it was 13.75 mm. Further, the MIC turned out to be 64 µg/mL (≈ 156 µM) in experiment [5], 32 µg/mL (≈ 77.8 µM) in experiment [6], 64 µg/mL (≈ 156 µM) in experiment [7] and 64 µg/mL (≈ 156 µM) in experiment [8].

On to `Cc1ccc(NC(=S)N/N=C/c2cc3cccc(Cl)c3nc2Cl)cc1`, for which the “inhibition zone (IZ)” value was 15.01 mm in experiment [1], 15.76 mm in experiment [2], 17.55 mm in experiment [3] and 15.88 mm in experiment [4]. Also, the MIC amounted to 64 µg/mL (≈ 164 µM) in experiment [5], 32 µg/mL (≈ 82.2 µM) in experiment [6], 32 µg/mL (≈ 82.2 µM) in experiment [7] and 64 µg/mL (≈ 164 µM) in experiment [8].

On to `Cc1cccc2cc(/C=N/NC(N)=S)c(Cl)nc12`, for which the “inhibition zone (IZ)” value in experiment [1] was found to be 12.76 mm; in experiment [2], 17.1 mm; in experiment [3], 18.02 mm. Further, the minimum inhibitory concentration (MIC) is 64 µg/mL (≈ 230 µM) in experiment [5], 128 µg/mL (≈ 459 µM) in experiment [6], 256 µg/mL (≈ 918 µM) in experiment [7] and 256 µg/mL (≈ 918 µM) in experiment [8].

With `S=C(N/N=C/c1cc2cccc(Cl)c2nc1Cl)NC1CCCCCCC1`, the results for the “inhibition zone (IZ)” value in experiment [2], in experiment [3] and in experiment [4] were 17.54 mm, 17.54 mm and 17.62 mm, respectively. The minimal inhibitory concentration (MIC) worked out at 256 µg/mL (≈ 625 µM) in experiment [5], 256 µg/mL (≈ 625 µM) in experiment [6], 256 µg/mL (≈ 625 µM) in experiment [7] and 128 µg/mL (≈ 313 µM) in experiment [8].

Consider `O=[N+]([O-])c1ccc(NC(=S)N/N=C/c2cc3cccc(Cl)c3nc2Cl)cc1`, for which the “inhibition zone (IZ)” value in experiment [1] was 19.7 mm; in experiment [2], 15.26 mm; in experiment [3], 15.99 mm. For the same compound, the MIC in experiment [5] turned out to be 32 µg/mL (≈ 76.1 µM); in experiment [6] it was 64 µg/mL (≈ 152 µM); in experiment [7], 64 µg/mL (≈ 152 µM); in experiment [8], 256 µg/mL (≈ 609 µM).

`Cc1ccccc1NC(=S)N/N=C/c1cc2ccccc2nc1Cl`: the “inhibition zone (IZ)” value in experiment [2] came out at 16.48 mm; in experiment [3], 14.73 mm; in experiment [4] it was 18.84 mm. The MIC was 256 µg/mL (≈ 721 µM) in experiment [5], 64 µg/mL (≈ 180 µM) in experiment [6], 64 µg/mL (≈ 180 µM) in experiment [7] and 32 µg/mL (≈ 90.2 µM) in experiment [8].

`O=[N+]([O-])c1ccc(NC(=S)N/N=C/c2cc3ccccc3nc2Cl)cc1`: the figures for the “inhibition zone (IZ)” value in experiment [1], in experiment [2] and in experiment [4] were 13.46 mm, 12.25 mm and 13.27 mm, respectively. Besides, the minimal inhibitory concentration (MIC) in experiment [5] came to 64 µg/mL (≈ 166 µM); in experiment [6], 64 µg/mL (≈ 166 µM); in experiment [7], 256 µg/mL (≈ 663 µM); in experiment [8], 32 µg/mL (≈ 82.9 µM).

The values are drawn from ChEMBL document CHEMBL1799921, “3-(1,3,4-Thiadiazole-2-yl)quinoline derivatives: synthesis, characterization and anti-microbial activity” (Eur J Med Chem, 2011).
